According to ChEMBL document CHEMBL1140852, “Synthesis, biological evaluation and quantitative structure-activities relationship of flavonoids as vasorelaxant agents” (Bioorg Med Chem, 2009):

Tests used:
Aorta [1] = assay: Vasorelaxant activity in Sprague-Dawley rat aorta assessed as inhibition of phenylephrine-induced contraction after 15 to 20 mins relative to phenylephrine; type: functional
Procedure, shortened: (§1)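 Aortic rings from male Sprague-Dawley rats (4–6 months, ~250 g), equilibrated at least 1 h, then precontracted isometrically with PE (1 µM). Once contraction stabilized (~20 min), compounds were added cumulatively at 15–20 min intervals, up to 300 µM. Vehicle-treated control tissues were run in parallel. Relaxation is expressed as % of PE contraction (Emax), n = 4. EC50 was taken as 50% of maximum relaxation, from nonlinear regression of concentration-response curves.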

Aorta [2] = assay: Vasorelaxant activity in Sprague-Dawley rat aorta assessed as inhibition of phenylephrine-induced contraction after 15 to 20 mins; type: functional, tissue-based; procedure, shortened: as §1

Row | EC50 (Aorta [2]) [µM] | EC50 (Aorta [2]; read-out: pEC50 (converted)) [µM] | Structure (SMILES) | Emax (Aorta [1]) [%]
1 | 37 | 36.3 | C=CCc1c(O)cc(O)c2c1OC(c1cccc(O)c1)CC2=O (racemic) | 97.8
2 | 32.1 | 32.4 | C=CCc1c(O)cc(O)c2c1OC(c1ccc(O)cc1)CC2=O (racemic) | 98.6
3 |  | 21.4 | O=C(/C=C/c1cccc(Br)c1)c1c(O)cc(O)cc1O | 99.8
4 | 81.7 | 81.3 | O=c1cc(-c2ccc3c(c2)OCO3)oc2cc(O)ccc12 | 82.1
5 | 42.4 | 43.7 | O=C1CC(c2cccc(Br)c2)Oc2cc(O)cc(O)c21 (racemic) | 93.5
6 | 4.6 | 4.68 | C=CCc1cc(O)cc2c1OC(c1ccc(Cl)cc1)CC2=O (racemic) | 95.1
7 |  |  | C=CCc1cc(O)cc(C(=O)/C=C/c2ccc(O)cc2)c1O | 59.8
8 |  |  | O=C1/C(=C/c2cccc(Br)c2)Oc2cc(O)cc(O)c21 | 59.2
9 |  |  | C=CCc1c(O)cc(O)c2c1OC(c1ccc(OC)cc1)CC2=O (racemic) | 81
10 | 142 | 145 | C=CCc1c(O)ccc2c1OC(c1ccc(Cl)cc1)CC2=O (racemic) | 70.8
11 | 22.5 | 22.4 | O=C(/C=C/c1ccc2c(c1)OCO2)c1c(O)cc(O)cc1O | 104
12 | 10.2 | 10.2 | C=CCc1cc(O)cc2c1OC(c1cccc(O)c1)CC2=O (racemic) | 90.2
13 |  |  | C=CCc1c(O)cc(O)c2c1OC(c1cccc(Cl)c1)CC2=O (racemic) | 76.7
14 | 89.1 | 89.1 | C=CCc1c(O)ccc(C(=O)/C=C/c2ccc(O)cc2)c1O | 73.4
15 | 9.4 | 9.33 | C=CCc1c(O)ccc2c1OC(c1ccc3c(c1)OCO3)CC2=O (racemic) | 96.6
16 |  |  | C=CCc1c(O)ccc(C(=O)/C=C/c2ccc3c(c2)OCO3)c1O | 71.8
17 |  |  | C=CCc1c(O)cc(O)c2c1OC(c1ccc(Cl)cc1)CC2=O (racemic) | 77.6
18 | 34.5 | 33.9 | C=CCc1cc(O)cc2c1OC(c1ccc(O)cc1)CC2=O (racemic) | 95.3
19 |  |  | C=CCc1c(O)ccc2c1OC(c1ccc(O)c(OC)c1)CC2=O (racemic) | 85
20 | 24 | 24 | C=CCc1c(O)cc(O)c(C(=O)/C=C/c2ccc(O)cc2)c1O | 108
21 | 220 | 224 | O=C1/C(=C/c2ccc3c(c2)OCO3)Oc2cc(O)cc(O)c21 | 58.4
22 | 26.9 | 26.9 | C=CCc1c(O)ccc2c1OC(c1ccc(O)cc1)CC2=O (racemic) | 87.2
23 | 38.5 | 38 | O=C1CC(c2cccc(Br)c2)Oc2ccc(O)cc21 (racemic) | 91.8
24 | 36.8 | 36.3 | O=c1cc(-c2cccc(Br)c2)oc2cc(O)cc(O)c12 | 84.3
25 | 51.3 | 51.3 | C=CCc1cc(O)cc2c(=O)cc(-c3ccc(O)cc3)oc12 | 67.3
26 | 20.1 | 20 | O=C1CC(c2ccc3c(c2)OCO3)Oc2cc(O)cc(O)c21 (racemic) | 97.2
27 |  |  | C=CCc1c(O)cc(O)c2c1OC(c1cccc(Br)c1)CC2=O (racemic) | 78.8

Row | Structure (SMILES) | EC50 (Aorta [2]) [µM] | EC50 (Aorta [2]; read-out: pEC50 (converted)) [µM] | Emax (Aorta [1]) [%]
28 | O=c1c(O)c(-c2ccc(O)c(O)c2)oc2cc(O)cc(O)c12 [QUERCETIN] |  | 245 | 91.3
